Data taken from ChEMBL document CHEMBL1629491, “Post Groebke-Blackburn multicomponent protocol: synthesis of new polyfunctional imidazo[1,2-a]pyridine and imidazo[1,2-a]pyrimidine derivatives as potential antimicrobial agents” (2010).
Converted amounts (≈) assume the structure as drawn.

Tests used:
Assay type in all cases: functional
[1] = system: Escherichia coli; assay: Antimicrobial activity against Escherichia coli after 24 hrs […]
How it was run: (§1)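 Broth microdilution MIC. Bacteria were grown in Luria broth (1% tryptone, 0.5% yeast extract, 0.5% NaCl, pH 7.2) at 37 °C for 24 h. Mid-log cultures were read at OD540 and diluted to OD 0.004 (5 × 10⁵ CFU/mL) before inoculation. Compounds in DMSO were given as eleven twofold serial dilutions, and plates were incubated at 37 °C for 24 h. MIC was the lowest concentration with no visible growth by turbidity. Cefixime, amoxicillin and vancomycin were the positive controls.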

[2] = system: Klebsiella aerogenes; assay: Antimicrobial activity against Enterobacter aerogenes after 24 hrs […]; how it was run: as §1
[3] = system: Enterococcus faecalis; assay: Antimicrobial activity against Enterococcus faecalis after 24 hrs […]; how it was run: as §1
[4] = system: Pseudomonas aeruginosa; assay: Antimicrobial activity against Pseudomonas aeruginosa after 24 hrs […]; how it was run: as §1
[5] = system: Staphylococcus aureus; assay: Antimicrobial activity against Staphylococcus aureus after 24 hrs […]; how it was run: as §1
[6] = system: Priestia megaterium; assay: Antimicrobial activity against Bacillus megaterium after 24 hrs […]; how it was run: as §1

MIC [1] [µg/mL] | MIC [2] [µg/mL] | MIC [3] [µg/mL] | MIC [4] [µg/mL] | MIC [5] [µg/mL] | MIC [6] [µg/mL] | Compound
3.12 (≈ 5.63 µM) | 2.23 (≈ 4.02 µM) | 6.18 (≈ 11.1 µM) | 4.45 (≈ 8.03 µM) | 3.35 (≈ 6.04 µM) | 11.2 (≈ 20.2 µM) | O=[N+]([O-])c1ccc(-c2nnc(-c3cnc4nc(-c5ccc(Br)cc5)c(Nc5ccccc5)n4c3)o2)cc1
13.4 (≈ 27.5 µM) | 10.2 (≈ 20.8 µM) | 11.4 (≈ 23.3 µM) | 12.6 (≈ 25.7 µM) | 9.85 (≈ 20.2 µM) | 15.5 (≈ 31.7 µM) | Cc1ccc(-c2nc3ccc(-c4nnc(-c5ccc([N+](=O)[O-])cc5)o4)cn3c2Nc2ccccc2)cc1
7.37 (≈ 13.3 µM) | 4.12 (≈ 7.45 µM) | 8.22 (≈ 14.9 µM) | 5.45 (≈ 9.85 µM) | 6.36 (≈ 11.5 µM) | 12.7 (≈ 23 µM) | O=[N+]([O-])c1ccc(-c2nnc(-c3ccc4nc(-c5ccc(Br)cc5)c(Nc5ccccc5)n4c3)o2)cc1
1.11 (≈ 2.11 µM) | 0.85 (≈ 1.61 µM) | 1.57 (≈ 2.98 µM) | 2.43 (≈ 4.62 µM) | 0.51 (≈ 0.969 µM) | 4.97 (≈ 9.44 µM) | Fc1ccc(-c2nnc(-c3ccc4nc(-c5ccc(Br)cc5)c(Nc5ccccc5)n4c3)o2)cc1
2.34 (≈ 4.3 µM) | 3.16 (≈ 5.81 µM) | 5.37 (≈ 9.87 µM) | 1.56 (≈ 2.87 µM) | 2.45 (≈ 4.51 µM) | 8.45 (≈ 15.5 µM) | Clc1ccc(-c2nnc(-c3cnc4nc(-c5ccc(Br)cc5)c(Nc5ccccc5)n4c3)o2)cc1
12.4 (≈ 23.7 µM) | 11.3 (≈ 21.6 µM) | 11.8 (≈ 22.6 µM) | 10.2 (≈ 19.5 µM) | 12.3 (≈ 23.5 µM) | 16.6 (≈ 31.7 µM) | Cc1ccc(-c2nnc(-c3ccc4nc(-c5ccc(Br)cc5)c(Nc5ccccc5)n4c3)o2)cc1

The remaining lines, values behind:

Compound | MIC [1] [µg/mL] | MIC [2] [µg/mL] | MIC [3] [µg/mL] | MIC [4] [µg/mL] | MIC [5] [µg/mL] | MIC [6] [µg/mL]
Cc1ccc2nc(-c3ccc4nc(-c5ccc(Br)cc5)c(Nc5ccccc5)n4c3)[nH]c2c1 | 10.3 (≈ 20.9 µM) | 11.8 (≈ 23.8 µM) | 13.6 (≈ 27.6 µM) | 13.4 (≈ 27 µM) | 9.51 (≈ 19.2 µM) | 18.6 (≈ 37.6 µM)
Clc1ccc(-c2cnc(-c3cnc4nc(-c5ccc(Br)cc5)c(Nc5ccccc5)n4c3)[nH]2)cc1 | 3.11 (≈ 5.74 µM) | 1.89 (≈ 3.49 µM) | 4.28 (≈ 7.9 µM) | 1.82 (≈ 3.36 µM) | 1.76 (≈ 3.25 µM) | 11.6 (≈ 21.5 µM)
Fc1ccc(-c2cnc(-c3ccc4nc(-c5ccc(Br)cc5)c(Nc5ccccc5)n4c3)[nH]2)cc1 | 1.33 (≈ 2.54 µM) | 1.55 (≈ 2.96 µM) | 3.17 (≈ 6.05 µM) | 2.12 (≈ 4.04 µM) | 0.72 (≈ 1.37 µM) | 8.34 (≈ 15.9 µM)
Brc1ccc(-c2cnc(-c3ccc4nc(-c5ccc(Oc6ccccc6)cc5)c(Nc5ccccc5)n4c3)[nH]2)cc1 | 12.2 (≈ 20.4 µM) | 10.7 (≈ 17.9 µM) | 13.7 (≈ 22.9 µM) | 11.8 (≈ 19.7 µM) | 10.2 (≈ 17.1 µM) | 19.9 (≈ 33.2 µM)
CC1(C)S[C@@H]2[C@H](NC(=O)[C@H](N)c3ccc(O)cc3)C(=O)N2[C@H]1C(=O)O [AMOXICILLIN] | 16.4 (≈ 45 µM) | 3.65 (≈ 9.99 µM) | 1.22 (≈ 3.34 µM) | 14.5 (≈ 39.8 µM) | 13.3 (≈ 36.5 µM) | 2.75 (≈ 7.53 µM)
Cc1ccc(-c2nc3ccc(-c4nc5ccc(Oc6ccccc6)cc5[nH]4)cn3c2Nc2ccccc2)cc1 | 34.8 (≈ 68.5 µM) | 57.3 (≈ 113 µM) | 46.5 (≈ 91.6 µM) | 45.4 (≈ 89.5 µM) | 54.9 (≈ 108 µM) | 65.5 (≈ 129 µM)
Fc1ccc(-c2nnc(-c3ccc4nc(-c5ccc(Oc6ccccc6)cc5)c(Nc5ccccc5)n4c3)o2)cc1 | 11.7 (≈ 21.7 µM) | 8.42 (≈ 15.6 µM) | 12.6 (≈ 23.3 µM) | 9.64 (≈ 17.9 µM) | 11.1 (≈ 20.6 µM) | 17.4 (≈ 32.3 µM)
Fc1ccc2nc(-c3cnc4nc(-c5ccc(Oc6ccccc6)cc5)c(Nc5ccccc5)n4c3)[nH]c2c1 | 10.5 (≈ 20.5 µM) | 6.12 (≈ 11.9 µM) | 10.4 (≈ 20.3 µM) | 7.38 (≈ 14.4 µM) | 9.43 (≈ 18.4 µM) | 19.8 (≈ 38.6 µM)
Fc1ccc2nc(-c3ccc4nc(-c5ccc(Br)cc5)c(Nc5ccccc5)n4c3)[nH]c2c1 | 2.15 (≈ 4.31 µM) | 2.05 (≈ 4.11 µM) | 5.23 (≈ 10.5 µM) | 3.44 (≈ 6.9 µM) | 1.51 (≈ 3.03 µM) | 10.2 (≈ 20.6 µM)
O=[N+]([O-])c1ccc2nc(-c3ccc4nc(-c5ccc(Br)cc5)c(Nc5ccccc5)n4c3)[nH]c2c1 | 11.3 (≈ 21.5 µM) | 12.8 (≈ 24.5 µM) | 13.4 (≈ 25.4 µM) | 14.5 (≈ 27.6 µM) | 10.3 (≈ 19.6 µM) | 17.5 (≈ 33.4 µM)
Fc1ccc(-c2cnc(-c3cnc4nc(-c5ccc(Br)cc5)c(Nc5ccccc5)n4c3)[nH]2)cc1 | 1.15 (≈ 2.19 µM) | 1.11 (≈ 2.11 µM) | 4.21 (≈ 8.01 µM) | 2.34 (≈ 4.45 µM) | 0.63 (≈ 1.2 µM) | 9.17 (≈ 17.5 µM)
